The MIC is the smallest concentration in the dilution series that meets the test's criterion for growth inhibition.

Converted amounts (≈) assume the structure as drawn.

These results are taken from ChEMBL document CHEMBL4765357, “Development of small-molecule inhibitors of fatty acyl-AMP and fatty acyl-CoA ligases in Mycobacterium tuberculosis” (Eur J Med Chem, 2020).

The subject of assay [1] is Mycobacterium tuberculosis. Put plainly: Antimycobacterial activity against isoniazid/rifampicin/ethambutol/para-aminosalicylic acid extensively drug-resistant Mycobacterium tuberculosis assessed as inhibition of bacterial growth under GAST medium condition after 7 to 14 days by broth microdilution method. The conditions noted are these: time 7-14 day. The class given is functional. Put shortly: (§1)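 Clinical MDR/XDR Mtb strains tested by broth microdilution in GAST or 7H9 with tyloxapol (0.05%), BSA fraction V (5 g/L) and NaCl (0.8 g/L) plus a carbon source. Compounds were dosed from DMSO stocks against DMSO vehicle controls. Inoculum was 10⁴-10⁵ cells per assay, with growth monitored at days 7 and 14. MIC is the concentration causing >99% inhibition.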
(Broth dilution looks for growth in wells or tubes with falling amounts of substance.)

Assay [2] deals with Mycobacterium tuberculosis. Put plainly: Antimycobacterial activity against isoniazid/rifampicin/ethambutol/streptomycin/ofloxacin/para-aminosalicylic acid/prothionamide multidrug-resistant Mycobacterium tuberculosis assessed as inhibition of bacterial growth under GAST medium condition after 7 to 14 days by broth microdilution method. The class given is functional. The conditions noted are these: time 7-14 day. Put shortly:
as §1

Assay [3] has as its system Mycobacterium tuberculosis. Put plainly: Antimycobacterial activity against isoniazid/rifampicin/ethambutol/pyrazinamide/streptomycin/kanamycin/para-aminosalicylic acid/prothionamide multidrug-resistant Mycobacterium tuberculosis assessed as inhibition of bacterial growth under 7H9 medium condition after 7 to 14 days by broth microdilution method. The conditions noted are these: time 7-14 day. The class given is functional. Put shortly: as §1

The subject of assay [4] is Mycobacterium tuberculosis. Put plainly: Antimycobacterial activity against isoniazid/rifampicin/ethambutol/para-aminosalicylic acid extensively drug-resistant Mycobacterium tuberculosis assessed as inhibition of bacterial growth under 7H9 medium condition after 7 to 14 days by broth microdilution method. Conditions: time 7-14 day. The class given is functional. The essentials: as §1

In assay [5] the test system is Mycobacterium tuberculosis. Kind of assay: Antimycobacterial activity against isoniazid/rifampicin/ethambutol/kanamycin/ofloxacin multidrug-resistant Mycobacterium tuberculosis assessed as inhibition of bacterial growth under GAST medium condition after 7 to 14 days by broth microdilution method. The class given is functional. The conditions noted are these: time 7-14 day. The essentials: as §1

Assay [6] relates to Mycobacterium tuberculosis. Put plainly: Antimycobacterial activity against isoniazid/rifampicin/ethambutol/kanamycin/ofloxacin multidrug-resistant Mycobacterium tuberculosis assessed as inhibition of bacterial growth under 7H9 medium condition after 7 to 14 days by broth microdilution method. The class given is functional. Conditions: time 7-14 day. Put shortly: as §1
Assay [7] deals with Mycobacterium tuberculosis. Put plainly: Antimycobacterial activity against isoniazid/rifampicin/ethambutol/pyrazinamide/streptomycin/kanamycin/para-aminosalicylic acid/prothionamide multidrug-resistant Mycobacterium tuberculosis assessed as inhibition of bacterial growth under GAST medium condition after 7 to 14 days by broth microdilution method. The class given is functional. Conditions: time 7-14 day. The essentials:
as §1

Assay [8] concerns Mycobacterium tuberculosis. Kind of assay: Antimycobacterial activity against isoniazid/rifampicin/ethambutol/pyrazinamide/streptomycin/kanamycin/para-aminosalicylic acid/prothionamide multidrug-resistant Mycobacterium tuberculosis assessed as inhibition of bacterial growth under 7H9 medium condition after 7 to 14 days in presence of tylo-xapol by broth microdilution method. The class given is functional. The conditions noted are these: time 7-14 day. The essentials: as §1

Assay [9] has as its system Mycobacterium tuberculosis. Put plainly: Antimycobacterial activity against isoniazid/rifampicin/ethambutol/streptomycin/ofloxacin/para-aminosalicylic acid/prothionamide multidrug-resistant Mycobacterium tuberculosis assessed as inhibition of bacterial growth under 7H9 medium condition after 7 to 14 days by broth microdilution method. The class given is functional. Conditions: time 7-14 day. Put shortly:
as §1

Assay [10] concerns the target T1, Long-chain-fatty-acid--AMP ligase FadD32 (Mycobacterium tuberculosis (strain ATCC 25618 / H37Rv), UniProt O53580).
T1 sequence (O53580 whole entry): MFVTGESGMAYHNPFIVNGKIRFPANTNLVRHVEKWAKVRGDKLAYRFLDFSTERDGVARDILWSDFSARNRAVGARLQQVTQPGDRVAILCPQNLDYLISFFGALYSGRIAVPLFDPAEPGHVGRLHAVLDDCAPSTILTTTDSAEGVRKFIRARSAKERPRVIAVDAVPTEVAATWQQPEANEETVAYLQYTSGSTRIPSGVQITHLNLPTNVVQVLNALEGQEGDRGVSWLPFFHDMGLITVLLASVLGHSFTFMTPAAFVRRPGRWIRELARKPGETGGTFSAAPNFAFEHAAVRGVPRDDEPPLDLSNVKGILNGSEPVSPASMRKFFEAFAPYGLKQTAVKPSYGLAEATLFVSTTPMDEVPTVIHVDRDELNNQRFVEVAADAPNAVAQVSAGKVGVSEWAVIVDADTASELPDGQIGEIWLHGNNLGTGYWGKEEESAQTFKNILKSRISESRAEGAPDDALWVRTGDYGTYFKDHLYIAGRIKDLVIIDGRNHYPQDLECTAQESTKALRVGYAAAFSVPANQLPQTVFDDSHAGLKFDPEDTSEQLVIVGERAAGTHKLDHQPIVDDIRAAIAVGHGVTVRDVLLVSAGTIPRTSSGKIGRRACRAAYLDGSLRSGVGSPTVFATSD
Put plainly: Inhibition of Mycobacterium tuberculosis H37Rv FAAL32 expressed in Escherichia coli BL21(DE3) cells incubated for 2 hrs in presence of [C14] fatty acid by SDS-PAGE analysis. Conditions: read-out: Ki(app).

In the case of `C=CCCCCCCCCC(=O)NS(=O)(=O)OC[C@H]1O[C@@H](n2cnc3c(N)ncnc32)[C@H](O)[C@@H]1O`, the MIC was 3.13 µM (≈ 1.6 µg/mL) in [1]; 3.13 µM (≈ 1.6 µg/mL) in assay [2]; 50 µM (≈ 25.6 µg/mL) in assay [3]; 12.5 µM (≈ 6.41 µg/mL) in assay [4]; 3.13 µM (≈ 1.6 µg/mL) in [5]; 625 µM (≈ 320 µg/mL) in assay [6]. The MIC in assay [7] was 3.13 µM (≈ 1.6 µg/mL); in assay [8], 6.25 µM; in assay [9], 25 µM (≈ 12.8 µg/mL).
As to `Nc1ncnc2c1ncn2[C@@H]1O[C@H](COS(=O)(=O)NC(=O)CCCCCCCCCCOc2ccccc2)[C@@H](O)[C@H]1O`, the minimum inhibitory concentration (MIC) in assay [2] was determined as 625 µM (≈ 379 µg/mL); in assay [3], 12.5 µM (≈ 7.58 µg/mL); in [4], 12.5 µM (≈ 7.58 µg/mL); in [6], 12.5 µM (≈ 7.58 µg/mL); in [7], 6.25 µM (≈ 3.79 µg/mL); in assay [8], 12.5 µM. Also, the MIC in assay [9] was determined as 50 µM (≈ 30.3 µg/mL).
Consider `NNC(=O)c1ccncc1` [ISONIAZID], for which the MIC in assay [1] was 4 µM (≈ 0.549 µg/mL); in assay [2], 8 µM (≈ 1.1 µg/mL); in assay [3], 2 µM (≈ 0.274 µg/mL); in assay [4] it was 2 µM (≈ 0.274 µg/mL); in [5] it was 4 µM (≈ 0.549 µg/mL); in [6], 2 µM (≈ 0.274 µg/mL). The MIC is above 8 µM in assay [7], 2 µM in assay [8] and 8 µM (≈ 1.1 µg/mL) in assay [9].
With `[N-]=[N+]=NCCCCCCCCCCCC(=O)NS(=O)(=O)OC[C@H]1O[C@@H](n2cnc3c(N)ncnc32)[C@H](O)[C@@H]1O`, the MIC in assay [1] worked out at 3.13 µM (≈ 1.78 µg/mL); in [2], 625 µM (≈ 356 µg/mL); in assay [3], 50 µM (≈ 28.5 µg/mL); in assay [4] it was 12.5 µM (≈ 7.12 µg/mL); in [5], 3.13 µM (≈ 1.78 µg/mL); in assay [6], 625 µM (≈ 356 µg/mL). The values for the MIC in assay [7], in assay [8] and in assay [9] were 3.13 µM (≈ 1.78 µg/mL), 6.25 µM and 25 µM (≈ 14.2 µg/mL), respectively.
Turning to `CCCCCCCCCCCC(=O)NS(=O)(=O)OC[C@H]1O[C@@H](n2cnc3c(N)ncnc32)[C@H](O)[C@@H]1O`, the MIC was 6.25 µM (≈ 3.3 µg/mL) in assay [1]; 12.5 µM (≈ 6.61 µg/mL) in assay [2]; 12.5 µM (≈ 6.61 µg/mL) in assay [3]; 6.25 µM (≈ 3.3 µg/mL) in [4]; 3.13 µM (≈ 1.65 µg/mL) in assay [5]; 6.25 µM (≈ 3.3 µg/mL) in assay [6]. Moreover, the values for the MIC in assay [7], in assay [8] and in [9] were 25 µM (≈ 13.2 µg/mL), 12.5 µM and 12.5 µM (≈ 6.61 µg/mL), respectively.
As to `CCCCCCCCCOCC(=O)NS(=O)(=O)OC[C@H]1O[C@@H](n2cnc3c(N)ncnc32)[C@H](O)[C@@H]1O`, the MIC was 0.78 µM (≈ 0.414 µg/mL) in assay [1]; 6.25 µM (≈ 3.32 µg/mL) in assay [2]; 12.5 µM (≈ 6.63 µg/mL) in [3]; 6.25 µM (≈ 3.32 µg/mL) in assay [4]; 0.39 µM (≈ 0.207 µg/mL) in assay [5]; 6.25 µM (≈ 3.32 µg/mL) in [6]. In addition, the MIC in assay [7] was 1.56 µM (≈ 0.828 µg/mL); in assay [8] it was 12.5 µM; in [9], 50 µM (≈ 26.5 µg/mL).
Regarding `CCCCCCCCCCCCCC(=O)NS(=O)(=O)OC[C@H]1O[C@@H](n2cnc3c(N)ncnc32)[C@H](O)[C@@H]1O`, the MIC in assay [1] was determined as 6.25 µM (≈ 3.48 µg/mL); in assay [2] it was 12.5 µM (≈ 6.96 µg/mL); in assay [3], 25 µM (≈ 13.9 µg/mL); in assay [4] it was 6.25 µM (≈ 3.48 µg/mL); in [5] it was 6.25 µM (≈ 3.48 µg/mL); in assay [6], 3.13 µM (≈ 1.74 µg/mL). Also, the results for the MIC in assay [7], in [8] and in [9] were 12.5 µM (≈ 6.96 µg/mL), 12.5 µM and 12.5 µM (≈ 6.96 µg/mL), respectively.
Regarding `CCCCCCCCCCCCOP(=O)(O)OC[C@H]1O[C@@H](n2cnc3c(N)ncnc32)[C@H](O)[C@@H]1O`, in assay [10], the Ki was determined as 110 nM.
